Key:
[1] = molecular target: Beta-1 adrenergic receptor (Homo sapiens) (UniProt P08588); experiment: Displacement of [125I]-pindolol from human beta1 adrenergic receptor expressed in CHO FLp-In cell membranes at 10 uM incubated for 90 mins under dark condition by scintillation counting analysis relative to control
Rattus norvegicus [2] = experiment: Potentiation of WAY163909-induced neurobiological activity in Sprague-Dawley rat assessed as increase in number of rat choosing WAY163909 associated lever at 2 mg/kg, ip treated 15 mins prior to WAY163909 addition and measured after 15 mins in presence of 5HT2CR antagonist SB242084 by drug discrimination test (reference value: 53%); assay type: functional
Outline: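 Two-lever FR20 drug discrimination in male Sprague-Dawley rats (n = 13) trained on WAY163909 0.75 mg/kg ip versus saline. SB242084 (0.5 mg/kg ip) given 15 min before WAY163909. Test compound (2 mg/kg ip) given 15 min before WAY163909 (0.5 mg/kg ip). Rats placed in chambers 15 min after WAY163909. Read-out is the percentage of rats choosing the WAY163909 lever.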

Rattus norvegicus [3] = experiment: Potentiation of WAY163909-induced neurobiological activity in Sprague-Dawley rat assessed as increase in number of rat choosing WAY163909 associated lever at 2 mg/kg, ip treated 15 mins prior to WAY163909 addition and measured after 15 mins by drug discrimination test (reference value: 53%); assay type: functional
[4] = molecular target: Alpha-1D adrenergic receptor (Homo sapiens) (UniProt P25100); experiment: Displacement of [3H]-prazosin from human adrenergic alpha1D receptor at 10 uM incubated for 90 mins under dark condition by scintillation counting analysis relative to control
CYP2C19 = CYP2C19 (Homo sapiens, UniProt P33261); experiment: Inhibition of CYP2C19 (unknown origin) at 10 uM relative to control; assay type: ADME
Outline: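 Each CYP isoform inhibition assay run with test compound at 10 µM; reported as percent inhibition.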

[5] = molecular target: Sodium-dependent noradrenaline transporter (Homo sapiens, UniProt P23975); experiment: Displacement of [3H]-nisoxetine from human NET stably expressed in HEK cell membranes at 10 uM incubated for 90 mins under dark condition by scintillation counting analysis relative to control
[6] = molecular target: 5-hydroxytryptamine receptor 1A (Homo sapiens) (UniProt P08908); experiment: Displacement of [3H]-8-OH-DPAT from human 5HT1A stably expressed in CHO cell membranes at 10 uM incubated for 90 mins under dark condition by scintillation counting analysis relative to control
[7] = molecular target: 5-hydroxytryptamine receptor 5A (Homo sapiens) (UniProt P47898); experiment: Displacement of [3H]-LSD from human 5HT5A expressed in Flp-In-CHO cell membranes at 10 uM incubated for 90 mins under dark condition by scintillation counting analysis relative to control
[8] = Apparent permeability across apical to basolateral side in MDCK-MDR1 cells; assay type: ADME, cell-based, Canis lupus familiaris; settings: dog
[9] = molecular target: Alpha-2B adrenergic receptor (Homo sapiens) (UniProt P18089); experiment: Displacement of [3H]-rauwolscine from human adrenergic alpha2B receptor transiently expressed in HEKT cell membranes at 10 uM incubated for 90 mins under dark condition by scintillation counting analysis relative to control
[10] = Oral bioavailability in Sprague-Dawley rat at 20 mg/kg; assay type: ADME, organism-based; settings: in vivo
Outline: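 Male Sprague-Dawley rats, 200–250 g, n = 3/group, randomly assigned; dosed 10 mg/kg iv or 20 mg/kg po in 10% DMSO:90% HP-β-CD. Retro-orbital blood sampled predose and 0.08 (iv only), 0.25, 0.5, 1, 2, 4, 8, 24 h. Noncompartmental analysis; Cmax read directly from plasma concentration–time plot; mean ± SEM.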

[11] = molecular target: Cannabinoid receptor 2 (Homo sapiens) (UniProt P34972); experiment: Displacement of [3H]-CP55940 from human CB2 receptor expressed in HEK-Flp-In cell membranes at 10 uM incubated for 90 mins under dark condition by scintillation counting analysis relative to control
5-HT2A receptor = 5-HT2A receptor (Homo sapiens, UniProt P28223); experiment: Displacement of [3H]-ketanserin from 5HT2A (unknown origin) at 10 uM incubated for 90 mins under dark condition by scintillation counting analysis relative to control; settings: probe [3H]-ketanserin
[12] = molecular target: D(4) dopamine receptor (Homo sapiens) (UniProt P21917); experiment: Displacement of [3H]-N-methylspiperone from human dopamine D4 receptor stably expressed in HEK cell membranes at 10 uM incubated for 90 mins under dark condition by scintillation counting analysis relative to control
[13] = molecular target: 5-hydroxytryptamine receptor 1B (Homo sapiens) (UniProt P28222); experiment: Displacement of [3H]-GR125743 from human 5HT1B stably expressed in HEK cell membranes at 10 uM incubated for 90 mins under dark condition by scintillation counting analysis relative to control
5-hydroxytryptamine receptor 1B (Homo sapiens), sequence (P28222 whole entry): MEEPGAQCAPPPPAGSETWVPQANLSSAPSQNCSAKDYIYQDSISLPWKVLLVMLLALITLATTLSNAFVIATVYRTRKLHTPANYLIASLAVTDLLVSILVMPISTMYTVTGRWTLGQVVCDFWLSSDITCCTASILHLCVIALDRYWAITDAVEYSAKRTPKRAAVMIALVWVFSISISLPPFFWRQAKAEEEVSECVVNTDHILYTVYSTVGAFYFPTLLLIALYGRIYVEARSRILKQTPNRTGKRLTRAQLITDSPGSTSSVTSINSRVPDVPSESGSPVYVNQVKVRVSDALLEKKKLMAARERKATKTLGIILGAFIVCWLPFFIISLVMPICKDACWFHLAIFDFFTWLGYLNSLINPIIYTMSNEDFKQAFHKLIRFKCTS

Alpha-2B adrenergic receptor (Homo sapiens), sequence (P18089 whole entry): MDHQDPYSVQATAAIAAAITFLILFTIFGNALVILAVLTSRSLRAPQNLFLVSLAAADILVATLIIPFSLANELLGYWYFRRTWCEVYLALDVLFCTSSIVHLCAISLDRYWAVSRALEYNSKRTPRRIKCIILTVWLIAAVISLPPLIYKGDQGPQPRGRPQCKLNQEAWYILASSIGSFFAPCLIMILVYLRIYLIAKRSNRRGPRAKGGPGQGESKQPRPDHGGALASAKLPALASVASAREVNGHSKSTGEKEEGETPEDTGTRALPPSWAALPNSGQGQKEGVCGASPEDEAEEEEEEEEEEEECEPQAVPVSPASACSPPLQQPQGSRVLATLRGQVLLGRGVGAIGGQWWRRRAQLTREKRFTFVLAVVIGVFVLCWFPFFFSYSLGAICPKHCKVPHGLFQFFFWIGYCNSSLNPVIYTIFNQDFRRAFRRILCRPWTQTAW
Cannabinoid receptor 2 (Homo sapiens), sequence (P34972 whole entry): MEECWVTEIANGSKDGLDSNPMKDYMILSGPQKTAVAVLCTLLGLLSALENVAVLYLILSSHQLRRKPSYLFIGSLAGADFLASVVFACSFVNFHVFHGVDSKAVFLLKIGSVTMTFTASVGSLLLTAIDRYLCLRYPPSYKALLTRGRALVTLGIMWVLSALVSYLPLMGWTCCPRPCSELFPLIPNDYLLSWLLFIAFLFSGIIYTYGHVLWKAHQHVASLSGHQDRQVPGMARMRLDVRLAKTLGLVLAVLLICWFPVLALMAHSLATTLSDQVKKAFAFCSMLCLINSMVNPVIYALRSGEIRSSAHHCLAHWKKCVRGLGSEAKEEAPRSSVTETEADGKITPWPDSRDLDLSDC
5-hydroxytryptamine receptor 1A (Homo sapiens), sequence (P08908 whole entry): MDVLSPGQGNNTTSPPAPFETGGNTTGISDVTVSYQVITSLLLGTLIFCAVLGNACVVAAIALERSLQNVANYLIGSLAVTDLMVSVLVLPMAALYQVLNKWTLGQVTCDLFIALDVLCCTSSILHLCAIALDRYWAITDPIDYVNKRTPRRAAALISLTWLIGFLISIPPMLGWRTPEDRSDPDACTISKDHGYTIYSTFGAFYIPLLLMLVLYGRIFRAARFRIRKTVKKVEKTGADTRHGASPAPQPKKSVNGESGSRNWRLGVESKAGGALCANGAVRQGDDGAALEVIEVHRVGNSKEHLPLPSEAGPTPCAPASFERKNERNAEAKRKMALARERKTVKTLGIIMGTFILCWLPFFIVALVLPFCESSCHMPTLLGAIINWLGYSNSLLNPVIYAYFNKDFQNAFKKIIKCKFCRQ
5-hydroxytryptamine receptor 5A (Homo sapiens), sequence (P47898 whole entry): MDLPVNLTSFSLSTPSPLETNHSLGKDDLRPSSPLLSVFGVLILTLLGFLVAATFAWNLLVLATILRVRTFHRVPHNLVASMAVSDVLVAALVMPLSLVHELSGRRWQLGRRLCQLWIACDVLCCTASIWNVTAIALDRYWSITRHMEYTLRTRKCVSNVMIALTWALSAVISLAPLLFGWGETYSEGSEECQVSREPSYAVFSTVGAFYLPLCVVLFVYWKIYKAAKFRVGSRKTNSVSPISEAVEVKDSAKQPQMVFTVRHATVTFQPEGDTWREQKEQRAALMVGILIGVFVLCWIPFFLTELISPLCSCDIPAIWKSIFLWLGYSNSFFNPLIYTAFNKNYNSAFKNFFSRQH
5-HT2A receptor, sequence (P28223 whole entry): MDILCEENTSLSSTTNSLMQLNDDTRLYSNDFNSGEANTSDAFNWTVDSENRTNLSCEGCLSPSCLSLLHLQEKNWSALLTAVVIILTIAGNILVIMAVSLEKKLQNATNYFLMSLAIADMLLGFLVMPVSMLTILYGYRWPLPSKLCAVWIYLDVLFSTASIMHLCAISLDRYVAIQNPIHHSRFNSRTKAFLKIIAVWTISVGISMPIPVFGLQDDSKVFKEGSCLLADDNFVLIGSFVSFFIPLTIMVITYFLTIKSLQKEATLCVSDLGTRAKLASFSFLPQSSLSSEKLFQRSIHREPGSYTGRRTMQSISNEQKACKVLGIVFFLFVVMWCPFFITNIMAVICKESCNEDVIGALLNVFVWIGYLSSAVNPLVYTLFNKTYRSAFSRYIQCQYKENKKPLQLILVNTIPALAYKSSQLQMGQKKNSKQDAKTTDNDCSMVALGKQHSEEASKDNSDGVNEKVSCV
Alpha-1D adrenergic receptor (Homo sapiens), sequence (P25100 whole entry): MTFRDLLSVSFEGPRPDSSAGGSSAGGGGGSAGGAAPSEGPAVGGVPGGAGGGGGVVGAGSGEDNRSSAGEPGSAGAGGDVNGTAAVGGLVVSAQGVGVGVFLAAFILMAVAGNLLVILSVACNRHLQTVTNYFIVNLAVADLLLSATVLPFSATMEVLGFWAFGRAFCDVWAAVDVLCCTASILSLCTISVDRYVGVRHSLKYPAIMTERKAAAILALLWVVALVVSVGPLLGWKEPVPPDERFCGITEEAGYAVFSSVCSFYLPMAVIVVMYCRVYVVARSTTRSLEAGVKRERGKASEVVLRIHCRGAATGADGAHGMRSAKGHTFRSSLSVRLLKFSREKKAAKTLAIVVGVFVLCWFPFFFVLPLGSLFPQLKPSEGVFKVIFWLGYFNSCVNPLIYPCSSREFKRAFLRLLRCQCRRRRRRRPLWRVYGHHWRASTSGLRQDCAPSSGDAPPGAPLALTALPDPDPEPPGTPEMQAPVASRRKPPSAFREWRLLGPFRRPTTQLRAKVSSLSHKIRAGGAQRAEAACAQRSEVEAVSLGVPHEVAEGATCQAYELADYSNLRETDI
CYP2C19, sequence (P33261 whole entry, canonical isoform): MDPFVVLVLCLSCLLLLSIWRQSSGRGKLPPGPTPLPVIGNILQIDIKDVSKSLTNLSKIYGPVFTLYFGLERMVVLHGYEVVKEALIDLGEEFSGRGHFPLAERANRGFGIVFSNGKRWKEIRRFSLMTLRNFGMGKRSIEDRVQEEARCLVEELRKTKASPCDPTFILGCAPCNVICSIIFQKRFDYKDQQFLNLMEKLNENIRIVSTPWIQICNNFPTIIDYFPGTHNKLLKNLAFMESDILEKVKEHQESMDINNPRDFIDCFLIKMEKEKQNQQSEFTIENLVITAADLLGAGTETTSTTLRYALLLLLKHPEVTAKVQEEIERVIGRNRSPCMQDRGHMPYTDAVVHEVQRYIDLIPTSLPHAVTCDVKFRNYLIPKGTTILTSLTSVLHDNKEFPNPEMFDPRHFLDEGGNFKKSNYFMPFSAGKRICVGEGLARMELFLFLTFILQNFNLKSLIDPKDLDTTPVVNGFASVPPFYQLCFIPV
Beta-1 adrenergic receptor (Homo sapiens), sequence (P08588 whole entry, looked up): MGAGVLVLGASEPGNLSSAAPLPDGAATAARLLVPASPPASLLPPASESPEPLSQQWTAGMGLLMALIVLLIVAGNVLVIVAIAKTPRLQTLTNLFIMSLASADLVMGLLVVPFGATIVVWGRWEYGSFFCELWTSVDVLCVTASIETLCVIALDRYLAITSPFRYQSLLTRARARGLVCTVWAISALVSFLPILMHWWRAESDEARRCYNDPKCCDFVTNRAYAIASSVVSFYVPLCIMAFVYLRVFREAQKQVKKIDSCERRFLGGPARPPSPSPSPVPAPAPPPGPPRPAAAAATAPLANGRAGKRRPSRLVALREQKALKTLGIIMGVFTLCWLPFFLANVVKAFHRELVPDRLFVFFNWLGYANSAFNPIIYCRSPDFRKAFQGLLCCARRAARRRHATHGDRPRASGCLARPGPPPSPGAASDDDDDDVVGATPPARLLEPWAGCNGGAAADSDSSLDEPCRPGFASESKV
Sodium-dependent noradrenaline transporter, sequence (P23975 whole entry): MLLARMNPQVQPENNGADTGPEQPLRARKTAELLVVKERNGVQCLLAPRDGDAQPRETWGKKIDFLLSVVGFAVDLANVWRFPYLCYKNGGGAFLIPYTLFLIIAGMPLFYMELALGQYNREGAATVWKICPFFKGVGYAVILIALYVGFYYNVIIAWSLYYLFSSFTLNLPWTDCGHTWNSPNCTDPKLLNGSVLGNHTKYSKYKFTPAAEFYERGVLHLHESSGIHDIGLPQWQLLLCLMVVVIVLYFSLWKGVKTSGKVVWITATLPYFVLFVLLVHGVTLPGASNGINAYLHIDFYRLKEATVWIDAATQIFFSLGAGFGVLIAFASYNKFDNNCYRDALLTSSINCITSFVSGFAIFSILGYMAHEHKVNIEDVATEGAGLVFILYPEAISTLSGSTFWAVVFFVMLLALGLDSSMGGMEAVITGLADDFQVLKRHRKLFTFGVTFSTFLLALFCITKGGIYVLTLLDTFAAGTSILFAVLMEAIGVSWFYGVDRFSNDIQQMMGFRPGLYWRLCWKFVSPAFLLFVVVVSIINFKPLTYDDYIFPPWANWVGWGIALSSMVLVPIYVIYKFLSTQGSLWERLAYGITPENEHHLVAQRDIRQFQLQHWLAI

Q: For `O=C(NC[C@H](O)CO)[C@@H]1C[C@H](c2ccccc2)CCN1` (mixture of isomers), which inhibition [1] is on record?
A: Its inhibition is -7.7%.

Q: And the Activity (Rattus norvegicus [2])?
A: Its Activity is 0%.

Q: What about the Activity (Rattus norvegicus [3]) of the same compound?
A: The Activity was 92%.

Q: And the inhibition [4]?
A: The inhibition was -4.8%.

Q: What about the inhibition at 10 µM (CYP2C19) of the same compound?
A: The inhibition at 10 µM was 0%.

Q: And the inhibition [5]?
A: The inhibition was 74.4%.

Q: And the inhibition [6]?
A: The inhibition was 28.4%.

Q: What about the inhibition [7] of the same compound?
A: Its inhibition is -4.3%.

Q: And the Papp [8]?
A: The Papp was 0.04 ×10⁻⁶ cm/s.

Q: And the inhibition [9]?
A: The inhibition was 14.5%.

Q: What about the F [10] of the same compound?
A: Its F is 36.3%.

Q: And the inhibition [11]?
A: The inhibition was 30.6%.

Q: What about the inhibition at 1.5 h, 10 µM (5-HT2A receptor) of the same compound?
A: The inhibition at 1.5 h, 10 µM was -4.3%.

Q: And the inhibition [12]?
A: The inhibition was -9.3%.

Q: What about the inhibition [13] of the same compound?
A: Its inhibition is 12.3%.

Reference: ChEMBL document CHEMBL4622923, “Discovery of 4-Phenylpiperidine-2-Carboxamide Analogues as Serotonin 5-HT2C Receptor-Positive Allosteric Modulators with Enhanced Drug-like Properties” (J Med Chem, 2020)
